From paper PMC5077689 (FEBS letters, 2016)

What was measured:
[1] = Compound aggregation by dynamic light scattering; assay type: physicochemical; conditions: DYNAPRO, Fig S2
[2] = target: SHV-1 β-lactamase (Klebsiella pneumoniae, UniProt P0AD64); assay: Promiscuous inhibition test with SHV-1 β-lactamase; assay type: biochemical; conditions: Fig S1
[3] = target: T1, bovine lung sGC (Bos taurus, UniProt P16068+P19687); assay: BAY 58-2667 activated sGC activity assay; assay type: biochemical; conditions: 100μM inhibitor, 600μM GTP
T1 sequence (P19687 1-691): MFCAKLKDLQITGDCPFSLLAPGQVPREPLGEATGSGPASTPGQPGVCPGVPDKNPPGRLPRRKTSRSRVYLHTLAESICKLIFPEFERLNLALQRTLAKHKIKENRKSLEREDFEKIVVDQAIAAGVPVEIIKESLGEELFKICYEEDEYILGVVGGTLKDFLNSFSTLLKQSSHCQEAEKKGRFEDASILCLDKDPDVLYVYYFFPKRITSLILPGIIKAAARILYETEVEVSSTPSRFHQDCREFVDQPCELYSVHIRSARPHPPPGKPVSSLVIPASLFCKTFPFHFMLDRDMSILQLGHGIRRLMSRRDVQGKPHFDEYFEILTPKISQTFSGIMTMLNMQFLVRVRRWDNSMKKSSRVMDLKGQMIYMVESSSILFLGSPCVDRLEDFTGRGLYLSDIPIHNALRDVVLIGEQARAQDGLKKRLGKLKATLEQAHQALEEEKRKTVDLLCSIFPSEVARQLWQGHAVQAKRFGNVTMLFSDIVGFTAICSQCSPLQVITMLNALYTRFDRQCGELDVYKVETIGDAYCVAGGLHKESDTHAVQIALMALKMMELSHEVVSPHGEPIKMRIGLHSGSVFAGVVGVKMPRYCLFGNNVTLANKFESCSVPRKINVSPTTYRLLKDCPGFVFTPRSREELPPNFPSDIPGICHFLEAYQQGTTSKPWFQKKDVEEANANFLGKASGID
T1 sequence (P16068 1-619): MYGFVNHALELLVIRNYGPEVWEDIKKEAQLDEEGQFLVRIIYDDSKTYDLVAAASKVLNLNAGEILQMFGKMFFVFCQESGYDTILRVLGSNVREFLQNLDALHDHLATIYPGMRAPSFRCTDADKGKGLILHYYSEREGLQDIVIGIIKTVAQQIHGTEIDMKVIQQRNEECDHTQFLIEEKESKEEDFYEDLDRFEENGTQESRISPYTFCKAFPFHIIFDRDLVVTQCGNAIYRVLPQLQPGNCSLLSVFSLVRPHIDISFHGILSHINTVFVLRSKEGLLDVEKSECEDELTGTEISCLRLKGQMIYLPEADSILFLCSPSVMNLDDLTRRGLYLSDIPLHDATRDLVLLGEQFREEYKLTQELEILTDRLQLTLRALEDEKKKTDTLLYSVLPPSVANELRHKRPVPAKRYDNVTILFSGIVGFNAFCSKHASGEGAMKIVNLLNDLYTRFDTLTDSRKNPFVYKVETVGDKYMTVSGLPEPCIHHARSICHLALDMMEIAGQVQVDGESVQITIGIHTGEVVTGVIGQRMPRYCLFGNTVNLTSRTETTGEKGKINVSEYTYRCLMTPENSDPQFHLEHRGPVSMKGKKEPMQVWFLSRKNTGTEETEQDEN
In short: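 Bovine lung sGC, diluted 17-fold in 50mM Tris pH 7.5, 5mM MgCl2, 2mM BME, 20% sucrose, 0.5mg/ml BSA, used at 1nM. Preincubated 10 min at 37°C with varying BAY 58-2667 and inhibitor in 5mM MgCl2. 0.5% DMSO served as control. GTP added to start. Stopped by boiling; cGMP measured by ELISA. Triplicate, 3 independent experiments; SEM.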

[4] = target: T1, bovine lung sGC; assay: NO; assay type: biochemical
In short: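 Screening and kinetics used bovine lung sGC diluted 17-fold in 50mM Tris pH 7.5, 5mM MgCl2, 2mM BME, 20% sucrose, 0.5mg/ml BSA. 1nM enzyme was preincubated with inhibitor 10 min at 37°C in 50mM Tris pH 7.5, 2mM BME, 5mM MgCl2. DMSO-matched controls (1–2.5%). GTP plus 100μM SNAP started a 10 min, 37°C reaction, stopped by 10 min boiling. cGMP measured by ELISA; 3 independent experiments.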

[5] = target: T1, bovine lung sGC; assay: BAY 41-2272 stimulated sGC activity assay; assay type: biochemical; conditions: 100μM inhibitor, range of BAY 41-2272, presence and absence of 1μM SNAP, 500μM GTP
[6] = target: T2, sGC catalytic domain (Homo sapiens, UniProt Q02108+Q02153); assay: Purified sGC catalytic domain activity assay; assay type: biochemical; conditions: 1μM catalytic domain, 3 GTP concentrations, inhibitor 0–600μM
T2 sequence (Q02108 481-608 limits assumed): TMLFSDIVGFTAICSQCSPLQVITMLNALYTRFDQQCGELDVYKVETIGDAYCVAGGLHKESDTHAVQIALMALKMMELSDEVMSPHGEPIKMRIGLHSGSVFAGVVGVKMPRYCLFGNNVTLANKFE
T2 sequence (Q02153 421-554 limits assumed): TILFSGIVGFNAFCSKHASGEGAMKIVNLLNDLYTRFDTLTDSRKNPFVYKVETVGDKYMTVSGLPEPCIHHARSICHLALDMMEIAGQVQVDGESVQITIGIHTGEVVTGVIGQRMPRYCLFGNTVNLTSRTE
In short: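 Heterodimeric α1/β1 catalytic domain was co-purified from mixed cell pellets by His-tag Ni-NTA (30–300mM imidazole elution steps). The tag was removed with TEV, and the protein gel-filtered in 50mM HEPES pH 7, 150mM NaCl and stored at −80°C. Inhibitor was preincubated with domain 10 min at 37°C with Mg2+. GTP started the reaction, stopped by boiling after 10 min. cGMP measured by ELISA; triplicate; SEM.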

[7] = target: T3, full length sGC (Bos taurus, UniProt P16068+P19687); assay: Size exclusion chromatography for sGC aggregation; conditions: 200μM compound, data not shown
T3 sequence (P19687 1-691): T1 sequence (P19687 1-691)
T3 sequence (P16068 1-619): T1 sequence (P16068 1-619)

SHV-1 β-lactamase, sequence (P0AD64 22-286): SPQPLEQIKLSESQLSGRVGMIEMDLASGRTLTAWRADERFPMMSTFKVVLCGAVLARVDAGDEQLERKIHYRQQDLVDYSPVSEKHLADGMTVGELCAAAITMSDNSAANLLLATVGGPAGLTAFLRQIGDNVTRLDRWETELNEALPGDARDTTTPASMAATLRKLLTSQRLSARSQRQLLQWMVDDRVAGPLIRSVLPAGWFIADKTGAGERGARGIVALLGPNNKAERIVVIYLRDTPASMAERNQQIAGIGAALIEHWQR

Nc1nc(=O)[nH]nc1Nc1ccc(O)cc1 [Compound 1]
aggregate formation (dynamic light scattering) [1]: do not form detectably large aggregates | inhibition of SHV-1 β-lactamase [2]: did not inhibit | inhibition of BAY 58-2667 activated sGC [3]: 96% | inhibition of NO stimulated sGC activity, initial screen ([4]; 1nM sGC, 25μM GTP, 100μM SNAP, 10μM inhibitor): substantial inhibition | α-value (mixed inhibition model) ([4]; global fit of steady state inhibition data, 100μM SNAP): 3.6 | inhibition mechanism ([4]; judged from α-value of mixed model fit): mostly non-competitive | inhibition of BAY 41-2272 stimulated sGC [5]: inhibited | inhibition of the purified catalytic domain (in words) [6]: did not observe significant inhibition | sGC aggregation caused by compound (size exclusion chromatography) [7]: did not cause sGC aggregation
